Columns and labels:
[1] = biological target: T1, Acyl-CoA desaturase 1 (Rattus norvegicus, UniProt P07308); test: Inhibition of SCD-1 activity in rat liver microsomes assessed as reduction in [1-14C] stearoyl CoA desaturation by scintillation counting; parameters: species or system Microsome
T1 sequence (P07308 whole entry): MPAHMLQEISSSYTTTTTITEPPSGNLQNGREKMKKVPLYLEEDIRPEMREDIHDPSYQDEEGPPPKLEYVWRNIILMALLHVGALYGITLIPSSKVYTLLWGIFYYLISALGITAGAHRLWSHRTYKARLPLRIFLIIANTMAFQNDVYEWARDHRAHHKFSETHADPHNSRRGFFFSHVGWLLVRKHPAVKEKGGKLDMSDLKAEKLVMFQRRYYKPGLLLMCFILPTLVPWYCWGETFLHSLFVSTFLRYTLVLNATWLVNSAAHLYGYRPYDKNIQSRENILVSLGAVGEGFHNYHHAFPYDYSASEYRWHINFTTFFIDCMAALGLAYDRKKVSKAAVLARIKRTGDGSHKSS
Outline: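 The enzymatic assay used SCD-induced rat liver microsomes. IC50 values are the average of at least two independent titrations.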

[2] = biological target: T2, Stearoyl-CoA desaturase (Homo sapiens, UniProt O00767); test: Inhibition of SCD-1 activity in organic anion transporting polypeptides-deficient human HepG2 cells assessed as reduction in [1-14C] stearoyl CoA desaturation by scintillation counting; assay type: cell-based
T2 sequence (O00767 whole entry): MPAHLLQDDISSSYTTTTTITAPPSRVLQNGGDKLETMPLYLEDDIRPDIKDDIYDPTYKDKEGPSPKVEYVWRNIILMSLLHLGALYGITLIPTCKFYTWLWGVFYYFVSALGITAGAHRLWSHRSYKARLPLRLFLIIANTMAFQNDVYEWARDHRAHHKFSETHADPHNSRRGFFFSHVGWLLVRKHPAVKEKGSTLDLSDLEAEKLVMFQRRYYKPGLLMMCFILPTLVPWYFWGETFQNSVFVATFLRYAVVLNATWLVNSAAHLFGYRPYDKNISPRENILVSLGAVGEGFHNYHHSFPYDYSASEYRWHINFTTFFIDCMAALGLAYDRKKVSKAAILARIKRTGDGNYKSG
Outline: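 The whole-cell assay used human hepatocellular carcinoma HepG2 cells, which lack active OATPs. IC50 values are the average of at least two independent titrations.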

[3] = biological target: T1, Acyl-CoA desaturase 1; test: Inhibition of SCD-1 activity in rat hepatocytes expressing organic anion transporting polypeptides assessed as reduction in [1-14C] stearoyl CoA desaturation by scintillation counting; assay type: cell-based, Hepatocyte
Outline: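 The cellular assay used rat hepatocytes with functional OATPs to assess active transport. IC50 values are the average of at least two independent titrations.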

[4] = test system: HepG2; test: Ratio of IC50 for SCD-1 activity in organic anion transporting polypeptides-deficient human HepG2 cells to IC50 for SCD-1 activity in rat hepatocytes expressing organic anion transporting polypeptides; assay type: cell-based
Outline: (§1)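 The fold shift is the ratio of IC50 values between two assays: rat liver microsomal enzyme, HepG2 whole cell, and OATP-containing rat hepatocytes. Each IC50 is the average of at least two independent titrations.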

[5] = biological target: T3, Acyl-CoA desaturase 1 (Rattus norvegicus) (UniProt P07308); test: Ratio of IC50 for SCD-1 activity in rat hepatocytes expressing organic anion transporting polypeptides to IC50 for SCD-1 activity in rat liver microsomes; details: Hepatocyte, Microsome; outline: as §1
T3 sequence (whole entry): T1 sequence (P07308 whole entry)

[6] = biological target: Acyl-CoA (8-3)-desaturase (Homo sapiens, UniProt O60427); test: Inhibition of human delta-5 desaturase activity in human HepG2 cells using [1-14C]-stearic acid tracer; assay type: cell-based
Sequence of Acyl-CoA (8-3)-desaturase (O60427 whole entry): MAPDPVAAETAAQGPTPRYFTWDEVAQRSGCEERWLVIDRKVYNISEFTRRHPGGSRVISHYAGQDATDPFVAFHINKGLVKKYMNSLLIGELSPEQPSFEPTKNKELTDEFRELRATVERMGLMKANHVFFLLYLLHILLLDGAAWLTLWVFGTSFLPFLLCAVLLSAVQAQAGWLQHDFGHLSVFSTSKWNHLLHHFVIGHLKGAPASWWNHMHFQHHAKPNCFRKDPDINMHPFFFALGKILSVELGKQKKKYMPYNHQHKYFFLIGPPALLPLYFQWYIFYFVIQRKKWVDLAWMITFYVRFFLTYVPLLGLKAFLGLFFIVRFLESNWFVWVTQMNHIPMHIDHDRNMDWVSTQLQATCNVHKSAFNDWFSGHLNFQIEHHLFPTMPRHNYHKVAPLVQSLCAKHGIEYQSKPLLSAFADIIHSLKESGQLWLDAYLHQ

[7] = biological target: T4, Acyl-CoA 6-desaturase (Homo sapiens, UniProt O95864); test: Inhibition of human delta-6 desaturase activity in human HepG2 cells using [1-14C]-stearic acid tracer; assay type: cell-based
T4 sequence (O95864 whole entry): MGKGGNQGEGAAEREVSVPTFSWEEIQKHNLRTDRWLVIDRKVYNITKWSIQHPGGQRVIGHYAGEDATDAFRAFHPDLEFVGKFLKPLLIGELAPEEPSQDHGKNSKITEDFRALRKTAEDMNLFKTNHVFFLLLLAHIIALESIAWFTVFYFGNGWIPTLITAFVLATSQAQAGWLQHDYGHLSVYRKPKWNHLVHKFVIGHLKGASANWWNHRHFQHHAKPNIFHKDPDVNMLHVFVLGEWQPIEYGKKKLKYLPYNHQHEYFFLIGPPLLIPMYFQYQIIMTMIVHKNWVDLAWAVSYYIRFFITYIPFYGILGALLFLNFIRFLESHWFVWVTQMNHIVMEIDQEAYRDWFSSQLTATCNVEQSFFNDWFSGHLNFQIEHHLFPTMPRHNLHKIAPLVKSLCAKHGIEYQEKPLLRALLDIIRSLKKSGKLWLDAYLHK

[8] = AUC (0 to 6 hrs) in C57BL/6 mouse at 10 mg/kg, po; assay type: ADME, organism-based, C57BL6; parameters: time < 6 hr, dose 10 mg/kg, route oral; details: plasma
Outline: (§2)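 C57BL6 mice were dosed orally at 10 mg/kg. Drug exposure was measured over 0–6 h to give AUC_0–6h, and oral bioavailability (F) was also determined.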

[9] = Oral bioavailability in C57BL/6 mouse at 10 mg/kg; assay type: ADME, organism-based, C57BL6; details: in vivo; outline: as §2
[10] = test system: Mus musculus; test: Antidiabetic activity in C57BL/6 mouse LPD model assessed as reduction in liver SCD activity at 14.8 uM liver concentration dosed at 10 mg/kg, po measured 3 hrs post dosing; assay type: functional; details: C57BL6, 3 h
[11] = Drug level in liver of C57BL/6 mouse at 10 mg/kg, po measured 6 hrs post dosing; assay type: ADME, organism-based, C57BL6; parameters: dose 10 mg/kg, route oral; details: read-out: Drug uptake
Outline: (§3)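 Tissue distribution was measured in mice given 10 mg/kg PO, n = 2. Liver, plasma and Harderian gland drug concentrations were measured 6 h post dose. Liver/plasma and liver/Harderian ratios were taken from these concentrations.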

[12] = biological target: T5, Acyl-CoA desaturase 1 (Mus musculus, UniProt P13516); test: Inhibition of mouse SCD-1
T5 sequence (P13516 whole entry): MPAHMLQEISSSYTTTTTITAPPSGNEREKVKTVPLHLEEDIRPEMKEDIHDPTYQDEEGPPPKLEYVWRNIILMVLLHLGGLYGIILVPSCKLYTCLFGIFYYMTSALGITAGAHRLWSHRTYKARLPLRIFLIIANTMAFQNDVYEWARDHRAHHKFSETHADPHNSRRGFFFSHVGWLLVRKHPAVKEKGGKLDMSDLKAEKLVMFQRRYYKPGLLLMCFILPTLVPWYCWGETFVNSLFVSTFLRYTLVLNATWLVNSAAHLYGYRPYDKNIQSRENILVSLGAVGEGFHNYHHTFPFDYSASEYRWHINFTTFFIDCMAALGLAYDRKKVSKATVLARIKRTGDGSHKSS

[13] = biological target: T6, Stearoyl-CoA desaturase 5 (Homo sapiens, UniProt Q86SK9); test: Inhibition of human SCD-5
T6 sequence (Q86SK9 whole entry): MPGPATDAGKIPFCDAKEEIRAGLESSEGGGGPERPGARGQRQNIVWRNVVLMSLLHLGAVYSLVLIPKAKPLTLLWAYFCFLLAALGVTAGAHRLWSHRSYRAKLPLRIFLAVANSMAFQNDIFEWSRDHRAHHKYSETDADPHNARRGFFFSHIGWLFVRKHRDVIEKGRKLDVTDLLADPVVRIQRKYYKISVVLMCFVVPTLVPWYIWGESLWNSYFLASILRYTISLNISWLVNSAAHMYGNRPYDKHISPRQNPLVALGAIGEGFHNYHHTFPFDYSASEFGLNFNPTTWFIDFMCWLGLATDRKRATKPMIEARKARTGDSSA

[14] = test system: Mus musculus; test: Antidiabetic activity in C57BL/6 mouse LPD model assessed as reduction in liver SCD activity at 4.9 uM liver concentration dosed at 2 mg/kg, po measured 3 hrs post dosing; assay type: functional; details: C57BL6, 3 h
[15] = test system: Mus musculus; test: Antidiabetic activity in C57BL/6 mouse LPD model assessed as reduction in liver SCD activity at 1.6 uM liver concentration dosed at 0.4 mg/kg, po measured 3 hrs post dosing; assay type: functional; details: C57BL6, 3 h
[16] = Drug level in plasma of C57BL/6 mouse at 10 mg/kg, po measured 6 hrs post dosing; assay type: ADME, organism-based, C57BL6; parameters: dose 10 mg/kg, route oral; details: read-out: Drug uptake; outline: as §3
[17] = Ratio of drug uptake in liver to plasma of C57BL/6 mouse at 10 mg/kg, po measured 6 hrs post dosing; assay type: ADME, organism-based, C57BL6; parameters: dose 10 mg/kg, route oral; outline: as §3
[18] = test system: Mus musculus; test: Antidiabetic activity in po dosed C57BL/6 mouse LPD model assessed as reduction in liver SCD activity measured 3 hrs post dosing; details: C57BL6, Liver
[19] = Drug level in harderian gland of C57BL/6 mouse at 10 mg/kg, po measured 6 hrs post dosing; assay type: ADME, organism-based, C57BL6; parameters: dose 10 mg/kg, route oral; details: read-out: Drug uptake; outline: as §3
[20] = test system: Mus musculus; test: Antidiabetic activity in C57BL/6 mouse LPD model assessed as reduction in liver SCD activity at 7.7 uM liver concentration dosed at 2 mg/kg, po measured 3 hrs post dosing; assay type: functional; details: C57BL6, 3 h
[21] = test system: Mus musculus; test: Ratio of drug uptake in liver to harderian gland of C57BL/6 mouse at 10 mg/kg, po measured 6 hrs post dosing; details: in vivo

IC50 [1]	IC50 [2]	IC50 [3]	SMILES	further results
34 nM	15400 nM	233 nM	O=C(O)Cn1nnc(-c2cnc(N3CC4CN(c5cc(F)ccc5Cl)CC4C3)s2)n1 (stereo not drawn)	–
128 nM	> 100000 nM	506 nM	O=C(O)Cn1nnc(-c2cnc(N3CC4(CCN(c5cc(F)ccc5Cl)CC4)C3)s2)n1	–
29 nM	9140 nM	176 nM	O=C(O)Cn1nnc(-c2cnc(N3C[C@@H]4C[C@H]3CN4c3cc(F)ccc3Cl)s2)n1	–
24 nM	9900 nM	198 nM	O=C(O)Cn1nnc(-c2cc(N3CC4CN(c5cc(F)ccc5Cl)CC4C3)no2)n1 (stereo not drawn)	Ratio IC50 [4]: 50; Ratio IC50 [5]: 8; IC50 [6]: > 80000 nM; IC50 [7]: > 80000 nM; AUC(0-t) at 6 h [8]: 2.1 µM·h; bioavailability [9]: 24%; inhibition in vivo at 10 mg/kg [10]: 72%; concentration at 6 h [11]: 2700 nM; IC50 [12]: 18 nM; IC50 [13]: 242 nM
43 nM	50900 nM	103 nM	O=C(O)Cn1nnc(-c2cnc(N3CC4(C3)CN(c3cc(F)ccc3Cl)C4)s2)n1	–
36 nM	> 100000 nM	438 nM	O=C(O)Cn1nnc(-c2cnc(N3CCC4(CC3)CN(c3cc(F)ccc3Cl)C4)s2)n1	–
–	–	–	O=C(O)Cn1nnc(-c2cc(N3CCC(Oc4cc(F)ccc4Br)CC3)no2)n1 [MK-8245]	inhibition in vivo at 2 mg/kg [14]: 89%; inhibition in vivo at 0.4 mg/kg [15]: 49%; concentration at 6 h [16]: 30 nM; Kp at 6 h [17]: 90; ED50 [18]: 1 mg/kg
59 nM	> 10000 nM	300 nM	O=C(O)Cn1nnc(-c2nnc(N3CC4CN(c5cc(F)ccc5Cl)CC4C3)s2)n1 (stereo not drawn)	–
28 nM	4200 nM	134 nM	O=C(O)Cn1nnc(-c2cnc(N3CCN(c4cc(F)ccc4Cl)CC3)s2)n1	AUC(0-t) at 6 h [8]: 0.7 µM·h; bioavailability [9]: 15%; concentration at 6 h [11]: 9300 nM; concentration at 6 h [16]: 220 nM; concentration at 6 h [19]: 50 nM; Kp at 6 h [17]: 40; IC50 [12]: 21 nM; inhibition in vivo at 2 mg/kg [20]: 61%; Ratio [21]: 180
